# Like-named read-outs stand apart in the source and are kept apart here. Marks after values point to notes of the source that are not given here.
# Assays:
# [1] = target: T1, FAAH (Rattus norvegicus, UniProt P97612); experiment: FAAH activity in vitro, rat brain membranes, [3H]-anandamide hydrolysis; type: biochemical
# T1 sequence (P97612 1-579): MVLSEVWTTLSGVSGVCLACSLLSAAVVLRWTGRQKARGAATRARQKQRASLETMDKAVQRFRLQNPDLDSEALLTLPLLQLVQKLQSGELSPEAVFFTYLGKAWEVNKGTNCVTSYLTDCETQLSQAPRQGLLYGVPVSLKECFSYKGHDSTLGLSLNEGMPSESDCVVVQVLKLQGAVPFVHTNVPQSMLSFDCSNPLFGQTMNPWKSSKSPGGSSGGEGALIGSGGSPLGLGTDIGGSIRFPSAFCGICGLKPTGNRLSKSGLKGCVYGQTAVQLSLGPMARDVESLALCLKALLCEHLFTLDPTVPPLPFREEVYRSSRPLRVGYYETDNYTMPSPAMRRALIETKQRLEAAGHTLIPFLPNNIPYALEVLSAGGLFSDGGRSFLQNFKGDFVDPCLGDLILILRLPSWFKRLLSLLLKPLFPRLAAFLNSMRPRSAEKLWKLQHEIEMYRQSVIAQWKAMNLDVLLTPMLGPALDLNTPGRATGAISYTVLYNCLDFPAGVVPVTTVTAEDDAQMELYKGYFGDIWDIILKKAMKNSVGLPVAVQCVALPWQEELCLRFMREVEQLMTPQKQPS
# [2] = Stability in phosphate buffered saline at pH 7.4; type: physicochemical; settings: PBS pH 7.4, 37 °C; for pH 7.4 (%), percent remaining after 24 h incubation: 1 μM compound
# How it was run: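 Test compound at 1 μM final (1% DMSO) in 10 mM PBS, pH 7.4, at 37 °C. Aliquots were taken at intervals and quantified by LC against calibration curves built in spiked PBS. Reported as percent remaining after 24 h.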
# [3] = Stability in rat plasma; type: in vitro ADME; settings: for Rat Plasma t1/2: 80% rat plasma in PBS pH 7.4, 37 °C; for half-life at 1 μM: rat, pooled rat plasma diluted to 80% (vol/vol) with PBS, pH 7.4
# How it was run: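 Heparinized rat blood from cardiac puncture gave plasma (1,900 x g), pooled and diluted to 80% v/v with 100 mM PBS, pH 7.4. Test compound was added from a 100 μM DMSO stock and incubated at 37 °C with shaking. Timed samples were quenched in ice-cold acetonitrile, spun, and analysed by reversed-phase HPLC-UV against plasma calibration curves. Apparent t1/2 came from log-concentration-versus-time regression.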
# [4] = target: T2, FAAH (Mus musculus, UniProt O08914); experiment: Brain FAAH activity measured ex vivo after i.p. administration in mice; settings: for ID50 / Percent FAAH activity remaining at 1 mg-kg^−1 / inhibition of brain FAAH activity in vivo: mice; for ID50 / inhibition of brain FAAH activity in vivo: i.p.; for ID50: brain FAAH activity ex vivo; for Percent FAAH activity remaining at 1 mg-kg^−1: 1 mg-kg^−1 i.p., brain FAAH ex vivo, printed in ID50 column; for inhibition of brain FAAH activity in vivo: doses up to 1 mg-kg^−1; for ED50: mouse, ip, read-out: ID50
# T2 sequence (O08914 1-579): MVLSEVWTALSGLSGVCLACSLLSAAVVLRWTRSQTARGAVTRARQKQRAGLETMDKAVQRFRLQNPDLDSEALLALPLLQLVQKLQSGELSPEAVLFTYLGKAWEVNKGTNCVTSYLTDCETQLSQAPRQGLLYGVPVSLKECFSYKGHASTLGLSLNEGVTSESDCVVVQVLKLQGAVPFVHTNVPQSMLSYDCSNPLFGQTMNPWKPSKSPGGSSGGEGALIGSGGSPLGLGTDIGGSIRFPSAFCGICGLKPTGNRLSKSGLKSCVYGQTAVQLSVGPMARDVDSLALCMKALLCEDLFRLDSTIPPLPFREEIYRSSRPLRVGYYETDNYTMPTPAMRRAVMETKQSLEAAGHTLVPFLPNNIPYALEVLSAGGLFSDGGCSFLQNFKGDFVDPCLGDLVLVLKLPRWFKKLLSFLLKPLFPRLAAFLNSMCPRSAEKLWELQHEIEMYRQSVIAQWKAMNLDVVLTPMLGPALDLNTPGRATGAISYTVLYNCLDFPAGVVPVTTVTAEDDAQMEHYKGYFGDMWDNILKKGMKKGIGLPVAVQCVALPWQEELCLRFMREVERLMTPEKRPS
# How it was run: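 Mice received a single i.p. injection. Brains were frozen in liquid N2, thawed, homogenized in 10 vol ice-cold 50 mM Tris pH 7.5 with 0.32 M sucrose, and spun at 1000 x g for 10 min at 4 °C. Homogenate (50 μg protein) was incubated for 30 min at 37 °C in 50 mM Tris pH 7.5 with 0.05% fatty acid-free BSA and 10 μM anandamide plus [3H]-anandamide. Reactions were stopped with chloroform/methanol (1:1), and aqueous-layer radioactivity was scintillation counted.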
# [5] = Brain tissue and serum drug levels in mice by LC/MS; type: in vivo, mouse; settings: 1 mg-kg^−1 i.p.; for AUC in the brain: 2 h time-course, n = 3; for Cmax in brain tissue: single administration, n = 3 per timepoint
# [6] = system: liver carboxylesterases; type: biochemical; settings: rat liver microsomes, 30, 100 and 300 nM
# How it was run: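 Commercial rat liver microsomes (2.5 μg) were preincubated with test compound for 30 min at room temperature. p-Nitrophenylacetate was then added (1 mM final). After 20 min, p-nitrophenol formation was read as absorbance at 405 nm.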
# [7] = rat brain membranes, 10 μM anandamide, no pre-incubation
compound,measurement,setting,value
O=C(NC1CCCCC1)Oc1cccc(-c2ccccc2)c1 [Compound 1a],IC50,[1]; [7],25.6 ± 2 nM
same,"pH 7.4 (%), percent remaining after 24 h incubation",[2],41.1 ± 1.1%
same,Rat Plasma t1/2,[3],42.7 ± 3.7 min
same,ID50,[4],0.81 mg/kg
same,AUC in the brain,[5],2589 ± 423 arbitrary units
same,Cmax in brain tissue,[5],74 ± 3 pmol/g
O=C(NCCCCc1ccccc1)Oc1cccc(-c2ccccc2)c1 [Compound 1b],IC50,[1]; [7],9.4 ± 2.8 nM
same,"pH 7.4 (%), percent remaining after 24 h incubation",[2],35.9 ± 2.7%
same,Rat Plasma t1/2,[3],6.6 ± 0.7 min
same,"plasma t1/2, fold shorter than URB524","[3]; rat plasma, versus URB524",approximately 6 fold
same,ID50,[4],0.96 mg/kg
O=C(NCCCCCCCCc1ccccc1)Oc1cccc(-c2ccccc2)c1 [Compound 1c],IC50,[1]; [7],5.4 ± 0.5 nM
same,in vitro FAAH potency relative to parent URB524 (times more potent),[1]; ratio of IC50 versus URB524,approximately 5 fold
same,"pH 7.4 (%), percent remaining after 24 h incubation",[2],65.9 ± 3.1%
same,Rat Plasma t1/2,[3],7.0 ± 0.1 min
same,Percent FAAH activity remaining at 1 mg-kg^−1,[4],105% ^[b]
same,inhibition of brain FAAH activity in vivo,[4],completely inactive in vivo
NC(=O)c1cccc(-c2cccc(OC(=O)NC3CCCCC3)c2)c1 [Compound 1d],"pH 7.4 (%), percent remaining after 24 h incubation",[2],40.2 ± 0.6%
same,half-life at 1 μM,[3],33 ± 0.5 min
same,ED50,[4],0.22 mg/kg
same,AUC in the brain,[5],6036 ± 899 arbitrary units
same,Cmax in brain tissue,[5],226 ± 29 pmol/g
"NC(=O)c1cccc(-c2cccc(OC(=O)NCCCCCCCCc3ccccc3)c2)c1 [Compound 1f, 8-Phenyloctylcarbamic acid 3′-carbamoylbiphenyl-3-yl ester]",IC50,[1],0.26 ± 0.02 nM
same,"pH 7.4 (%), percent remaining after 24 h incubation",[2],42.8 ± 1.4%
same,half-life at 1 μM,[3],4 ± 0.1 min
same,Percent FAAH activity remaining at 1 mg-kg^−1,[4],65%^b
same,inhibition of brain FAAH activity in vivo,[4],little or no
same,drug levels in serum and brain after administration,[5],little or no increase in drug levels in serum and brain
"Nc1ccc(OC(=O)NC2CCCCC2)cc1-c1ccccc1 [Compound 1h, Cyclohexylcarbamic acid 6-aminobiphenyl-3-yl ester]",IC50,[1],27.2 ± 4.8 nM
same,"pH 7.4 (%), percent remaining after 24 h incubation",[2],89.0 ± 0.5%
same,ED50,[4],0.18 mg/kg
same,effect on liver carboxylesterase activities compared to URB597,[6],reduced effects on liver carboxylesterase activities
"O=C(NC1CCCCC1)Oc1ccc([N+](=O)[O-])c(-c2ccccc2)c1 [Compound 1i, Cyclohexylcarbamic acid 6-nitrobiphenyl-3-yl ester]",IC50,[1],> 30000 nM
same,"pH 7.4, value expressed as t1/2",[2],1.7 ± 0.1 ^[c] min
